Source: ChEMBL document CHEMBL1156381, “Cacofurans A and B, new furanoditerpenes from a marine sponge” (J Nat Prod, 2001)
≈ marks a conversion by molar mass, not a printed value. Calls of active or inactive are those of the source. The calls are words filed in the database; no cut-off is given here.

Assays:
K562 = test: Cytotoxicity against human K562 cells; format: functional, cell-based
P388 = test: Cytotoxicity against mouse P388 cells; format: functional, cell-based
Escherichia coli = test: Antibacterial activity against Escherichia coli; format: functional, organism-based
Staphylococcus aureus = test: Antibacterial activity against methicillin-resistant Staphylococcus aureus; format: functional, organism-based
NBT2 = test: Disruption of actin cytoskeleton in rat NBT2 cells at 10 ug/mL after 16 hrs by TMR-phalloidin imaging analysis; format: functional, cell-based
Outline: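 NBT-II rat bladder epithelial carcinoma cells were treated at 10 μg/mL. Cells were then permeabilized and stained with TMR-phalloidin to image the actin cytoskeleton, with control cells for comparison.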

[1] = Toxicity in sea urchin egg assessed as inhibition of development of fertilized egg by light microscopy; set-up: species or system Tripneustes gratilla
Outline: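 Eggs and sperm were collected from mature Tripneustes gratilla specimens for the fertilized-egg development assay.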

[2] = Cytotoxicity against rat NBT2 cells assessed as cell survival at 10 ug/mL after 16 hrs by phase contrast microscope; format: functional; conditions: NBT2, 16 h, read-out: Activity
Outline: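 Rat bladder epithelial carcinoma NBT-II cells were exposed to 10 μg/mL test agent. Phase contrast images of control and treated cells were recorded after 16 h on an image-based high content imaging workstation.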

Bacillus cereus = test: Antibacterial activity against Bacillus cereus; format: functional, organism-based

| SMILES | IC50 (K562) [µg/mL] | IC50 (P388) [µg/mL] | Activity (Escherichia coli) | Activity (Staphylococcus aureus) | Activity (NBT2) | IC50 [1] [µg/mL] | viability at 10 µg/mL [2] [%] | Activity (Bacillus cereus) |
| --- | --- | --- | --- | --- | --- | --- | --- | --- |
| CC(=O)O[C@@H](Cc1ccoc1)[C@@H]1[C@@]23CCCC(C)(C)[C@@H]2CC[C@]1(C)OC3 [CACOFURAN A] | > 1 | > 1 | inactive | inactive | Active | 0.5 (≈ 1.39 µM) | 50 | inactive |
| CC1(C)CCC[C@@]23CO[C@@](C)(CC[C@@H]12)[C@@H]3[C@@H](O)Cc1ccoc1 [CACOFURAN B] | > 1 | > 1 | inactive | inactive | Active | 5 (≈ 15.7 µM) | 50 | inactive |
